Experimental data from the M2OR odorant receptor database.

Experiments:
Or5an6 (Mus musculus) = Or5an6 (Mus musculus) (UniProt Q8VFV4); details: stereoisomer not certain
Summary of the method: (§1)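 Each receptor–molecule pair is labelled responsive or non-responsive (inactive) according to whether the original authors judged the measured signal statistically different from baseline. The data were taken from the main text and supplementary material of published papers and checked for typos and inconsistencies. Assay methods differed by source, with transient luciferase assays in mammalian cell lines being common.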

Or5p57 (Mus musculus) = Or5p57 (Mus musculus) (UniProt Q8VEZ0); details: stereoisomer not certain
Summary of the method: as §1
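Note: active if original authors judged signal statistically different from baseline.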

Sequence of Or5an6 (Mus musculus) (Q8VFV4 whole entry): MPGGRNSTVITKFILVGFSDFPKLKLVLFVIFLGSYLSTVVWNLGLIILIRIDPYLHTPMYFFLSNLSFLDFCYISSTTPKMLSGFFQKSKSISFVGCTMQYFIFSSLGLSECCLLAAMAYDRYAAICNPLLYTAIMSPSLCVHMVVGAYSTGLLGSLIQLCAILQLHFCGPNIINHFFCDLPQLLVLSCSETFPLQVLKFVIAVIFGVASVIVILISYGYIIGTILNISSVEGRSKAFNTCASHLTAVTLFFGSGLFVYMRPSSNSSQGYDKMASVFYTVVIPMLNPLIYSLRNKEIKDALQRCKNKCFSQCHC
Sequence of Or5p57 (Mus musculus) (Q8VEZ0 whole entry): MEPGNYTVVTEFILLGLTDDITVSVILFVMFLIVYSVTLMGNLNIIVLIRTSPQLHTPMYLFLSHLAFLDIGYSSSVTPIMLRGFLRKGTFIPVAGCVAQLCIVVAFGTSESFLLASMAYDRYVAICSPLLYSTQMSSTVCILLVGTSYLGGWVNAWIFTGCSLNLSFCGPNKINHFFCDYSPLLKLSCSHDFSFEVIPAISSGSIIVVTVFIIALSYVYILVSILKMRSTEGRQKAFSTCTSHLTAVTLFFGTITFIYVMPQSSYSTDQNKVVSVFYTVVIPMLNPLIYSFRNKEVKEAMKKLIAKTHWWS

## Cc1c([N+](=O)[O-])c(C)c([N+](=O)[O-])c(C(C)(C)C)c1[N+](=O)[O-]
Or5an6 (Mus musculus)
  odorant receptor agonist call: active

## CC(=O)c1cc(C(C)(C)C)cc2c1CCC2(C)C
Or5an6 (Mus musculus)
  odorant receptor agonist call: active

## O=C(O)CCCCCCCBr
Or5p57 (Mus musculus)
  odorant receptor agonist call: inactive
